The subject of data set [1] is SW480 cells. Nature of the data set: Cell survival, dead cells and proliferation of SW480 cells. In kind it is cell-based, human. The conditions noted are these: SW480, 0.125 μM WX8 and/or 5 μM SB202190.
Data set [2] deals with SW480 colon adenocarcinoma xenografts. Nature of the data set: SW480 xenograft in nude mice. Particulars: for reduction of tumor growth: 20 mg/kg WX8 and/or 12.5 mg/kg SB202190, day 22; for Ki-67 positive tumor cells: tumor sections.
Data set [3] relates to LC3, p62, LAMP2. Nature of the data set: Immunoblot time course of autophagy-degraded proteins in SW480 cells. The format is cell-based, human. The conditions noted are these: for p62 accumulation, p38MAPK inhibitor alone: SW480, 1 or 3 days. (In western blotting, separated proteins are transferred to a membrane and probed.)
For data set [4], the system named is Cathepsin D. The data set is described as follows: Cathepsin D maturation in SW480 cells. In kind it is cell-based, human. Particulars: SW480, 0.125 μM WX8 with or without 5 μM SB202190. The essentials:
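SW480 cells were cultured for the indicated times with 0.125 μM WX8, 5 μM SB202190, or both, each diluted 1:1,000 from DMSO stocks, with DMSO as vehicle. Cells were trypsinized and pooled with unattached cells, then lysed in SDS sample buffer. Precursor and mature Cathepsin D were immunoblotted (nitrocellulose, peroxidase secondary, chemiluminescence) and quantified by densitometry of low-exposure images.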

Data set [5] deals with 8 normal fibroblast cell lines. The data set is described as follows: Cell survival after 3 days, viable cell count with FACS. In kind it is cell-based, human. Particulars: read-out: median IC50 (concentration that cause 50% reduction in cell survival), 3 days of treatment.
Data set [6] deals with 12 cancer lines. Described as above. The conditions noted are these: read-out: median IC50 (concentration that cause 50% reduction in cell survival), 3 days of treatment. In kind it is cell-based, human.
Data set [7] deals with LC3, p62. In kind it is cell-based, human. Particulars: 0.5 μM WX8, all four cell lines.
The test system of data set [8] is MCF10A cells. Nature of the data set: Cell survival of MCF10A cells after p38MAPK siRNA depletion. The format is cell-based, human. The conditions noted are these: 0.5 μM WX8, 3 days.
The test system of data set [9] is HCT116 and A375 (sensitive), WI38 and Hs27 (resistant) cell lines. The data set is described as follows: Cell survival, sensitive versus resistant cell lines. The format is cell-based, human.
Setting [10] is: 20 mg/kg WX8 and/or 12.5 mg/kg SB202190.
Where [11] appears, read: SW480, 0.125 μM WX8 and/or 5 μM SB202190.

These results are taken from article PMC8178204 (Cancer research, 2021).

On to `Oc1ccc(-c2nc(-c3ccncc3)c(-c3ccc(F)cc3)[nH]2)cc1` [SB202190], for which the “effect on proliferation (cell divisions per day) over time” value in [1] is on record as “reduced proliferation for up to two days”. In addition, the “adverse effects (mouse behavior, body weight)” value in [2] (daily intraperitoneal, 20 mg/kg WX8 and/or 12.5 mg/kg SB202190) is given as “No adverse effects were apparent”. The “reduction of tumor growth” value in [2] (daily intraperitoneal) is 28%. For the same compound, the “Ki-67 positive tumor cells” value in data set [2] (setting [10]) is recorded as “about 75%”. Besides, in data set [3] (setting [11]), the LAMP2 level increase result is given as “about 3 fold”, the p62 level increase result is given as “about 3 fold” and the “total LC3 protein accumulation above initial levels” value worked out at 2 fold. For the same compound, in data set [3], the “p62 accumulation, p38MAPK inhibitor alone” value is given as “caused accumulation of p62”.

For `C(=N\Nc1nc(Nc2ccccc2)nc(N2CCOCC2)n1)/c1c[nH]c2ccccc12` [WX8], the “effect on proliferation (cell divisions per day) over time” value in data set [1] is recorded as “reduced proliferation for up to two days”. The “day at which active Cathepsin D reappeared” value in data set [4] was 3 days. The IC50 in data set [5] was found to be 2700 nM. The IC50 in data set [6] worked out at 200 nM. Also, in [7], the “Total LC3 and the LC3-II/I ratio” value is “increased”; the p62 level result is given as “p62 accumulation”. Besides, the “reduction of tumor growth” value in data set [2] (daily intraperitoneal) is 22%. In [2] (setting [10]), the “Ki-67 positive tumor cells” value is “about 75%”. Also, the “reduction of cell survival” value in data set [8] (control siRNA-transfected cells) is 20%. Further, the “reduction of cell survival” value in data set [8] (highest levels of p38MAPK depletion) was determined as 65%. For the same compound, in data set [3] (setting [11]), the LAMP2 level increase entry is “about 3 fold”; the p62 level increase entry is “about 3 fold”; the “time course of LC3 and p62 protein levels” value is listed as “peaked on day 2”; the “total LC3 protein accumulation above initial levels” value stood at 5 fold. Besides, in data set [9], the “difference in sensitivity to WX8 between sensitive and resistant cell lines” value is “approximately 16 fold”.

In the case of `CC(C)(C)Cn1c(N)nc2ccc(-c3[nH]c(C(C)(C)C)nc3-c3ccc(F)cc3)nc21` [LY2228820], the “p62 accumulation, p38MAPK inhibitor alone” value in data set [3] was “caused accumulation of p62”.
